# In the library only some 2.1% were active in any assay of this set; here they are far more common.
# pCIP destab: p/CIP protein destabilization. Q05BA5. F442A p/CIP-EGFP cells, EGFP fluorescence, 16 h. decrease of EGFP signal, % at 10 µM. actives 0.01% (n = 290,000). AID 1984;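 active = EGFP signal decrease of at least 30% at 10 µM or well 3 SD below plate mean, unless failing retest; inactive = the rest, including hits failing retest or dose response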
# Runt-CBFb FRET: Runt domain-CBFb interaction inhibition | Q01196+Q13951 | Cerulean-Runt/Venus-CBFb FRET ratio 530/480, 1 h | inhibition, % at 20 µM | actives 0.46% (n = 220,000);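 active = inhibition over about 50% at 20 µM in the single-dose screen, limit read from the data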;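 also: 0% = DMSO wells and 100% = excess unlabeled CBFb competitor control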
# Target sequence (Q01196 whole entry, looked up, the tested form may be a part): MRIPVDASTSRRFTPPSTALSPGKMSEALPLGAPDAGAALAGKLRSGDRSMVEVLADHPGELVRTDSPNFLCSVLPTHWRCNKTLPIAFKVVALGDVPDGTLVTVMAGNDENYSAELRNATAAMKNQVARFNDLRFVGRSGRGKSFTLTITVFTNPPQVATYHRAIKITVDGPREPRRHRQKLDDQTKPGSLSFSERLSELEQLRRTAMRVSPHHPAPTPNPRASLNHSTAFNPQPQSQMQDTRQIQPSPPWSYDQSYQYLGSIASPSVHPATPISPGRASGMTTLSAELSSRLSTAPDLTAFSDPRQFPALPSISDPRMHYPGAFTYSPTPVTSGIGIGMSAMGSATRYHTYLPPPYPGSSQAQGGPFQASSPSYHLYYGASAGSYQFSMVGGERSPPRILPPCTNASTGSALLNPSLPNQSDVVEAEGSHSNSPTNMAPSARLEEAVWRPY
# Target sequence (Q13951 whole entry, looked up, the tested form may be a part): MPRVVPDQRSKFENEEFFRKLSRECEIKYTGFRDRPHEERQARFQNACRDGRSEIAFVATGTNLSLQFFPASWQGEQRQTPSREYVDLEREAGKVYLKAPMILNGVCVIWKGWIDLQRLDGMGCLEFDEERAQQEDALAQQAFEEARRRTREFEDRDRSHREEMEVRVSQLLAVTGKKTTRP
#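 Assay system: Cerulean-Runt domain / Medium: Tris 50 mM pH 7.5, KCl, K2SO4, 0.01% BSA / Timing: protein complex preformed 1 h, compound exposure 1 h, room temperature, dark / Measured by: FRET, excitation 422 nm, emission at 530 and 480 nm / Evaluation: loss of energy transfer signal / Control set: 5 µM unlabeled CBFb as full-inhibition high control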
# Hck-Nef inh: inhibitors of human Hck kinase activated by Nef; Recombinant Hck-YEEI plus Nef, Z-Lyte FRET kinase assay; inhibition, % at 20 µM; actives 0.68% (n = 220,000);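 active = Hck-Nef kinase inhibition above about 50%, limit read from the data; inactive = inhibition below that limit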;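 also: 0% = DMSO with Hck plus Nef and 100% = Hck alone without Nef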
# DSG3 Ab inh: inhibitors of pemphigus antibody binding to human desmoglein-3; P32926; DSG3-coupled beads, scFv-anti-DSG3-GFP binding, flow cytometry; active compounds read low; binding (percent of control), % at 10 µM; actives 0.48% (n = 310,000); AID 588358;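 active = binding more than 3 SD below its plate's average and above zero; inconclusive = below that plate limit but binding exactly zero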;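 also: hits lower antibody fragment binding to DSG3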
# Runt-SMMHC FRET: blocks binding of human RUNX1 Runt domain to CBFb-SMMHC; Cerulean-Runt/Venus-CBFb-SMMHC FRET ratio 530/480, 1 h; inhibition, % at 20 µM; actives 0.74% (n = 220,000);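 active = mean inhibition across duplicate retests at 20 µM reaching about 50%, limit read from the data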;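 also: 0% = DMSO wells and 100% = wells with excess untagged CBFb-SMMHC; inhibitors lower the FRET ratio by blocking Runt binding to CBFb-SMMHC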
# RanGTP-Impb inh: disruptors of Ran-importin-beta complex formation – biochemical, FRET, CFP-Ran, YFP-importin-beta, homogeneous, primary screen; inhibition, % (no concentration beside the values); cell-free CFP-Ran/YFP-importin-beta FRET ratio; actives 1.1% (n = 300,000);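 active = more than half of the replicate wells show a fall in the fluorescence ratio signal beyond about 16%, limit read from the data, passing the limit was not always enough; inconclusive = exactly half of the replicate wells pass the set limit; inactive = fewer than half of replicates pass the limit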;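 also: 0% = DMSO wells and 100% = Ran loaded with GDP instead of GTP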
# The depositor's hits bear a star; u = inconclusive; x = no result given; ! = repeats disagree.
SMILES,pCIP destab,Runt-CBFb FRET,Hck-Nef inh,DSG3 Ab inh,Runt-SMMHC FRET,RanGTP-Impb inh
Cc1ccc2nc3c(cc(C(=O)NCc4ccco4)c(=N)n3C3CCCC3)c(=O)n2c1,-8,x,x,105,x,187*
O=C(O)c1cc(=O)[nH]c2ccccc12,x,x,x,100,x,x
CCCc1cc(=O)n2[nH]c(C(F)(F)F)nc2n1,-5,1,14,109,2,u
O=C(COC(=O)c1ccc(OC(F)F)cc1)NCCC1=CCCCC1,x,x,x,88,x,x
O=c1[nH]c2c(s1)C(c1ccccc1)C1C3CCC(C3)C1S2 (configuration not stated),-3,4,2,103,11,26*
CCOc1ccc(CNC(c2ccccc2)c2ccccc2)cc1,-8,x,x,101,x,33*
COC(=O)c1nc2nc(-c3cccs3)cc(C(F)(F)F)n2n1,-9,8,13,93,30,3
CCOC(=O)c1cc2c(=O)n3ccccc3nc2n(CCCOC)c1=NC(=O)c1cccnc1,-41,133*,19,x,88*,46*
CCn1c(C)c(C(C)=O)c(N2CCN(c3ccc(OC)cc3)CC2)nc1=S,-29,9,4,146,-39,84*
CC(C)c1ccc(NC(=O)c2ccccc2NC(=O)C2CCCCC2C(=O)O)cc1 (configuration not stated),6,x,x,104,x,4
CC1CCCCN1CCCNc1ccc(C(CC(N)=O)NC(=O)Cc2cccc3ccccc23)cc1[N+](=O)[O-] (configuration not stated),2,x,x,105,x,30*
CC1(c2ccc(OC(F)F)cc2)NC(=O)N(/N=C/c2c(O)ccc3ccccc23)C1=O (configuration not stated),-6,39,3,94,71*,7
Cc1c(NS(=O)(=O)c2cccs2)cccc1-c1nc2cccnc2s1,1,-1,6,94,-2,-4
CSCCC(NS(=O)(=O)c1ccc(Cl)cc1)C(=O)O (configuration not stated),14,2,23,108,0,-2
CC1=C(C(=O)OC(C)C)C(c2ccc(N(C)C)cc2)C2=C(CC(C)(C)CC2=O)N1 (configuration not stated),-14,5,1,x,9,1
CN1CCc2c(sc(NC(=O)c3ccc(S(=O)(=O)N4CCCCCC4)cc3)c2C(N)=O)C1,-11,x,x,x,x,58*
O=C(/C=C/c1cccs1)NC1CC1,-18,0,15,96,-4,21*
Cc1cc(C)cc(Oc2nc3ccccn3c(=O)c2/C=C(\C#N)C(=O)NC2CCS(=O)(=O)C2)c1 (configuration not stated),-5,88*,20,96,60*,u
CCCCN(C(=O)c1cccc(S(=O)(=O)N(C)c2ccc(C)cc2)c1)c1c(N)n(CCCC)c(=O)[nH]c1=O,x,x,x,105,x,-1
CCN(CC)CCCN1C=C2C(=O)C(C)(OC(=O)CCc3ccccc3)C(=O)C=C2C=C1c1ccc(C#N)cc1 (configuration not stated),-7,36,18,108,51*,0
CCOCCCn1c(=N)c(C(=O)Nc2cc(C)on2)cc2c(=O)n3ccccc3nc21,x,x,68*,x,x,x
Cc1ccc(N(C(=O)c2snc(C(N)=O)c2N)C(C(=O)NCCC(C)C)c2ccco2)cc1 (configuration not stated),-10,-3,75*,95,9,-1
O=C(Cn1ncc2c([nH]c3ccccc32)c1=O)N1CCN(c2ccccn2)CC1,-11,x,x,-6.6*,x,4
O=C(Nc1ccc(-n2nncc2-c2ccco2)cc1)c1cccc(F)c1,1,8,-1,100,0,2
COc1ccc(NC(=O)COC(=O)CCc2ccccc2)c(OC)c1,-5,x,x,48*,x,-10
SMILES,pCIP destab,Runt-CBFb FRET,Hck-Nef inh,DSG3 Ab inh,Runt-SMMHC FRET,RanGTP-Impb inh
CC1CN(CC(=O)N2CCc3[nH]c4ccccc4c3C2)CC(C)O1 (configuration not stated),-8,-28,-2,x,-7,28*
CCOC(=O)CN=C/C(C(C)=O)=C(/C)O,-9,1,4,108,0,63*
COc1cccc(-n2c(N)c(C(=O)Nc3c(C)n(C)n(-c4ccccc4)c3=O)c3nc4ccccc4nc32)c1,-17,10,44,103,-106,-4
C=CCOC(=O)N1CCC2CC1c1cc(-c3cccc(C)c3)ccc12 (configuration not stated),x,x,x,92,x,x
COc1ccc(C(=O)/C=C2\Sc3ccccc3N2C)cc1,-12,31,31,106,56*,-1
CC(C)(C)c1ccc(C(=O)NNc2cc(N3CCCCC3)nc(N3CCCCC3)n2)cc1,0,-10,1,x,-4,5
Cc1sc(NC(=O)CSc2nnc3scc(-c4ccccc4)n23)c(C#N)c1C,1,-11,3,84*,-13,0
O=C(NN1CCOCC1)c1ccccc1,-14,x,x,x,x,4
Clc1ccsc1-c1csc(-c2cccnc2)n1,-8,-3,1,x,-4,37*
Cc1ccc2ccccc2[n+]1CCCS(=O)(=O)[O-],-10,-1,1,98,1,5
Cc1ccc(-n2ncc3c(=O)[nH]c(SCC(=O)N4CCN(c5ccccc5)CC4)nc32)cc1,2,-8,3,-32*,-16,-2
CC(C)CNC(=O)c1ccccc1NC(=O)CN(c1ccccc1)S(=O)(=O)N(C)C,-17,-1,2,54*,3,u
CCOc1ccc(C2CC(c3cccc(Cl)c3)n3nc(N)nc3N2)cc1 (configuration not stated),-3,-2,0,106,4,26*
COc1ccc(C2(C)NC(=O)N(CC(=O)Nc3ccc(Br)c(C)c3)C2=O)cc1OC (configuration not stated),-31,x,x,x,x,21*
CCCCCC(=O)Nc1nc(C)c(-c2csc(Nc3cc(Cl)ccc3OC)n2)s1,7,7,-1,79*,3,4
CN(C)CCN1C(=O)C(=O)/C(=C(/O)c2ccc3c(c2)OCCO3)C1c1ccccn1 (configuration not stated),8,2,14,128,-1,24*
O=C(COc1ccccc1)Nc1nc(-c2cccs2)cs1,-2,-2,8,103,2,7
CCCCn1c(N)c(N(CCC(C)C)C(=O)CN2C(=O)C3CCCCC3C2=O)c(=O)[nH]c1=O (configuration not stated),-30,x,x,105,x,2
c1ccc(-n2cnc3cc(NCc4cccs4)ccc32)cc1,-4,-1,2,102,2,u
N#C/C(=C\c1c(N2CCCCCC2)nc2ccccn2c1=O)C(N)=O,-10,x,x,117,x,-3
O=c1c2ccccc2sc2ccccc12,x,x,x,89,x,x
COCCCNC(=O)c1c(N)n(-c2ccccc2)c2nc3ccccc3nc12,-2,54*,10,102,81*,87*
